Experimental data reported in ChEMBL document CHEMBL2331542, “Synthesis and in vitro antibacterial activity of quinolone/naphthyridone derivatives containing 3-alkoxyimino-4-(methyl)aminopiperidine scaffolds” (2013).
Values after ≈ are worked out from the molar mass of the structure shown.

Key:
Type in all cases: functional
Klebsiella pneumoniae [1] = assay: Antibacterial activity against extended-spectrum beta-lactamase-producing Klebsiella pneumoniae isolate 12-4
Summary of the method: (§1)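 MIC determined in vitro by a standard technique and defined as the lowest compound concentration giving complete inhibition of bacterial growth. The Gram-positive and Gram-negative panels were tested alongside gemifloxacin, levofloxacin and ciprofloxacin reference drugs.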

Klebsiella pneumoniae [2] = assay: Antibacterial activity against extended-spectrum beta-lactamase-producing Klebsiella pneumoniae isolate 12-1; summary of the method: as §1
[3] = test system: Staphylococcus epidermidis; assay: Antibacterial activity against methicillin-resistant Staphylococcus epidermidis isolate 12-35
Summary of the method: (§2)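 MIC determined in vitro by standard techniques, defined as the lowest compound concentration giving complete inhibition of bacterial growth. Gemifloxacin, levofloxacin and ciprofloxacin were tested alongside as reference drugs.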

Klebsiella pneumoniae [4] = assay: Antibacterial activity against Klebsiella pneumoniae isolate 12-4; summary of the method: as §1
Staphylococcus aureus [5] = assay: Antibacterial activity against Staphylococcus aureus […]; summary of the method: as §1
Staphylococcus aureus [6] = assay: Antibacterial activity against methicillin-resistant Staphylococcus aureus isolate 12-15; summary of the method: as §2
[7] = test system: Staphylococcus epidermidis; assay: Antibacterial activity against methicillin-resistant Staphylococcus epidermidis isolate 12-33; summary of the method: as §2
Klebsiella pneumoniae [8] = assay: Antibacterial activity against extended-spectrum beta-lactamase-producing Klebsiella pneumoniae isolate 12-2; summary of the method: as §1
[9] = test system: Staphylococcus epidermidis; assay: Antibacterial activity against methicillin-sensitive Staphylococcus epidermidis isolate 12-3; summary of the method: as §1
Staphylococcus aureus [10] = assay: Antibacterial activity against methicillin-sensitive Staphylococcus aureus isolate 12-6; summary of the method: as §1
[11] = test system: Staphylococcus epidermidis; assay: Antibacterial activity against methicillin-sensitive Staphylococcus epidermidis isolate 12-1; summary of the method: as §1
Klebsiella pneumoniae [12] = assay: Antibacterial activity against Klebsiella pneumoniae isolate 12-1; summary of the method: as §1
Pseudomonas aeruginosa [13] = assay: Antibacterial activity against Pseudomonas aeruginosa ATCC 27853; summary of the method: as §1
[14] = test system: Staphylococcus epidermidis; assay: Antibacterial activity against methicillin-resistant Staphylococcus epidermidis isolate 12-5; summary of the method: as §2
Escherichia coli [15] = assay: Antibacterial activity against extended-spectrum beta-lactamase-producing Escherichia coli isolate 12-1; summary of the method: as §1
Escherichia coli [16] = assay: Antibacterial activity against Escherichia coli ATCC 25922; summary of the method: as §1
Escherichia coli [17] = assay: Antibacterial activity against Escherichia coli isolate 12-5; summary of the method: as §1
Streptococcus pneumoniae [18] = assay: Antibacterial activity against Streptococcus pneumoniae isolate 12-5; summary of the method: as §1
Streptococcus pneumoniae [19] = assay: Antibacterial activity against Streptococcus pneumoniae isolate 12-2; summary of the method: as §1
Staphylococcus aureus [20] = assay: Antibacterial activity against methicillin-resistant Staphylococcus aureus isolate 12-13; summary of the method: as §2
Pseudomonas aeruginosa [21] = assay: Antibacterial activity against Pseudomonas aeruginosa isolate 12-2; summary of the method: as §1
Pseudomonas aeruginosa [22] = assay: Antibacterial activity against Pseudomonas aeruginosa isolate 12-1; summary of the method: as §1
[23] = test system: Staphylococcus epidermidis; assay: Antibacterial activity against methicillin-sensitive Staphylococcus epidermidis isolate 12-2; summary of the method: as §1
Escherichia coli [24] = assay: Antibacterial activity against Escherichia coli isolate 12-1; summary of the method: as §1
Escherichia coli [25] = assay: Antibacterial activity against Escherichia coli isolate 12-4; summary of the method: as §1
Escherichia coli [26] = assay: Antibacterial activity against extended-spectrum beta-lactamase-producing Escherichia coli isolate 12-2; summary of the method: as §1
Escherichia coli [27] = assay: Antibacterial activity against extended-spectrum beta-lactamase-producing Escherichia coli isolate 12-4; summary of the method: as §1
Klebsiella pneumoniae [28] = assay: Antibacterial activity against Klebsiella pneumoniae isolate 12-2; summary of the method: as §1
Staphylococcus aureus [29] = assay: Antibacterial activity against methicillin-resistant Staphylococcus aureus isolate 12-3; summary of the method: as §2
Staphylococcus aureus [30] = assay: Antibacterial activity against methicillin-sensitive Staphylococcus aureus isolate 12-10; summary of the method: as §1
Staphylococcus aureus [31] = assay: Antibacterial activity against methicillin-sensitive Staphylococcus aureus isolate 12-7; summary of the method: as §1

Structure (SMILES)	MIC (Klebsiella pneumoniae [1]) [µg/mL]	MIC (Klebsiella pneumoniae [2]) [µg/mL]	MIC [3] [µg/mL]	MIC (Klebsiella pneumoniae [4]) [µg/mL]	MIC (Staphylococcus aureus [5]) [µg/mL]	MIC (Staphylococcus aureus [6]) [µg/mL]	MIC [7] [µg/mL]	MIC (Klebsiella pneumoniae [8]) [µg/mL]	MIC [9] [µg/mL]	MIC (Staphylococcus aureus [10]) [µg/mL]	MIC [11] [µg/mL]	MIC (Klebsiella pneumoniae [12]) [µg/mL]	MIC (Pseudomonas aeruginosa [13]) [µg/mL]	MIC [14] [µg/mL]	MIC (Escherichia coli [15]) [µg/mL]	MIC (Escherichia coli [16]) [µg/mL]	MIC (Escherichia coli [17]) [µg/mL]	MIC (Streptococcus pneumoniae [18]) [µg/mL]	MIC (Streptococcus pneumoniae [19]) [µg/mL]	MIC (Staphylococcus aureus [20]) [µg/mL]	also measured
CO/N=C1\CN(c2c(F)cc3c(=O)c(C(=O)O)cn4c3c2OC[C@@H]4C)CCC1N (some centres undefined)	128 (≈ 317 µM)	0.5 (≈ 1.24 µM)	0.5 (≈ 1.24 µM)	1 (≈ 2.47 µM)	0.5 (≈ 1.24 µM)	1 (≈ 2.47 µM)	0.5 (≈ 1.24 µM)	16 (≈ 39.6 µM)	0.5 (≈ 1.24 µM)	0.5 (≈ 1.24 µM)	0.5 (≈ 1.24 µM)	8 (≈ 19.8 µM)	32 (≈ 79.1 µM)	0.5 (≈ 1.24 µM)	128 (≈ 317 µM)	8 (≈ 19.8 µM)	128 (≈ 317 µM)	0.5 (≈ 1.24 µM)	0.5 (≈ 1.24 µM)	1 (≈ 2.47 µM)	MIC (Pseudomonas aeruginosa [21]): 16 µg/mL (≈ 39.6 µM); MIC (Pseudomonas aeruginosa [22]): 16 µg/mL (≈ 39.6 µM); MIC [23]: 1 µg/mL (≈ 2.47 µM); MIC (Escherichia coli [24]): 4 µg/mL (≈ 9.89 µM); MIC (Escherichia coli [25]): > 128 µg/mL; MIC (Escherichia coli [26]): > 128 µg/mL; MIC (Escherichia coli [27]): 16 µg/mL (≈ 39.6 µM); MIC (Klebsiella pneumoniae [28]): 1 µg/mL (≈ 2.47 µM); MIC (Staphylococcus aureus [29]): 1 µg/mL (≈ 2.47 µM); MIC (Staphylococcus aureus [30]): 0.25 µg/mL (≈ 0.618 µM); MIC (Staphylococcus aureus [31]): 64 µg/mL (≈ 158 µM)
CNC1CCN(c2c(F)cc3c(=O)c(C(=O)O)cn(C4CC4)c3c2OC)C/C1=N\OC (centres undefined)	0.5 (≈ 1.16 µM)	16 (≈ 37 µM)	0.06 (≈ 0.139 µM)	0.5 (≈ 1.16 µM)	0.25 (≈ 0.578 µM)	0.25 (≈ 0.578 µM)	0.125 (≈ 0.289 µM)	16 (≈ 37 µM)	0.25 (≈ 0.578 µM)	0.06 (≈ 0.139 µM)	0.25 (≈ 0.578 µM)	1 (≈ 2.31 µM)	8 (≈ 18.5 µM)	0.06 (≈ 0.139 µM)	> 128	0.125 (≈ 0.289 µM)	128 (≈ 296 µM)	0.125 (≈ 0.289 µM)	0.125 (≈ 0.289 µM)	0.25 (≈ 0.578 µM)	MIC (Pseudomonas aeruginosa [21]): 16 µg/mL (≈ 37 µM); MIC (Pseudomonas aeruginosa [22]): 16 µg/mL (≈ 37 µM); MIC [23]: 0.5 µg/mL (≈ 1.16 µM); MIC (Escherichia coli [24]): 4 µg/mL (≈ 9.25 µM); MIC (Escherichia coli [25]): > 128 µg/mL; MIC (Escherichia coli [26]): > 128 µg/mL; MIC (Escherichia coli [27]): 32 µg/mL (≈ 74 µM); MIC (Klebsiella pneumoniae [28]): 2 µg/mL (≈ 4.62 µM); MIC (Staphylococcus aureus [29]): 0.25 µg/mL (≈ 0.578 µM); MIC (Staphylococcus aureus [30]): 0.06 µg/mL (≈ 0.139 µM); MIC (Staphylococcus aureus [31]): 0.125 µg/mL (≈ 0.289 µM)
CNC1CCN(c2nc3c(cc2F)c(=O)c(C(=O)O)cn3C2CC2)C/C1=N\OC (centres undefined)	0.125 (≈ 0.31 µM)	16 (≈ 39.7 µM)	0.25 (≈ 0.62 µM)	0.125 (≈ 0.31 µM)	0.5 (≈ 1.24 µM)	1 (≈ 2.48 µM)	0.06 (≈ 0.149 µM)	16 (≈ 39.7 µM)	0.5 (≈ 1.24 µM)	0.25 (≈ 0.62 µM)	0.5 (≈ 1.24 µM)	0.5 (≈ 1.24 µM)	2 (≈ 4.96 µM)	0.25 (≈ 0.62 µM)	> 128	0.125 (≈ 0.31 µM)	> 128	0.5 (≈ 1.24 µM)	0.5 (≈ 1.24 µM)	1 (≈ 2.48 µM)	MIC (Pseudomonas aeruginosa [21]): 16 µg/mL (≈ 39.7 µM); MIC (Pseudomonas aeruginosa [22]): 16 µg/mL (≈ 39.7 µM); MIC [23]: 2 µg/mL (≈ 4.96 µM); MIC (Escherichia coli [24]): 4 µg/mL (≈ 9.92 µM); MIC (Escherichia coli [25]): > 128 µg/mL; MIC (Escherichia coli [26]): > 128 µg/mL; MIC (Escherichia coli [27]): 16 µg/mL (≈ 39.7 µM); MIC (Klebsiella pneumoniae [28]): 0.5 µg/mL (≈ 1.24 µM); MIC (Staphylococcus aureus [29]): 1 µg/mL (≈ 2.48 µM); MIC (Staphylococcus aureus [30]): 0.25 µg/mL (≈ 0.62 µM); MIC (Staphylococcus aureus [31]): 0.5 µg/mL (≈ 1.24 µM)
CO/N=C1\CN(c2nc3c(cc2F)c(=O)c(C(=O)O)cn3C2CC2)CC1CN (centres undefined) [GEMIFLOXACIN]	2 (≈ 5.14 µM)	2 (≈ 5.14 µM)	0.008 (≈ 0.0205 µM)	0.06 (≈ 0.154 µM)	< 0.008	0.03 (≈ 0.077 µM)	4 (≈ 10.3 µM)	2 (≈ 5.14 µM)	0.06 (≈ 0.154 µM)	0.03 (≈ 0.077 µM)	0.06 (≈ 0.154 µM)	0.03 (≈ 0.077 µM)	1 (≈ 2.57 µM)	0.015 (≈ 0.0385 µM)	8 (≈ 20.5 µM)	0.015 (≈ 0.0385 µM)	16 (≈ 41.1 µM)	0.25 (≈ 0.642 µM)	0.25 (≈ 0.642 µM)	0.015 (≈ 0.0385 µM)	MIC (Pseudomonas aeruginosa [21]): 16 µg/mL (≈ 41.1 µM); MIC (Pseudomonas aeruginosa [22]): 8 µg/mL (≈ 20.5 µM); MIC [23]: 0.25 µg/mL (≈ 0.642 µM); MIC (Escherichia coli [24]): 0.125 µg/mL (≈ 0.321 µM); MIC (Escherichia coli [25]): 16 µg/mL (≈ 41.1 µM); MIC (Escherichia coli [26]): 16 µg/mL (≈ 41.1 µM); MIC (Escherichia coli [27]): 2 µg/mL (≈ 5.14 µM); MIC (Klebsiella pneumoniae [28]): 0.06 µg/mL (≈ 0.154 µM); MIC (Staphylococcus aureus [29]): 0.03 µg/mL (≈ 0.077 µM); MIC (Staphylococcus aureus [30]): 0.03 µg/mL (≈ 0.077 µM); MIC (Staphylococcus aureus [31]): 4 µg/mL (≈ 10.3 µM)
